The values that follow come from ChEMBL document CHEMBL4627292, “Diarylheptanoids with NO production inhibitory activity from Amomum kravanh” (Bioorg Med Chem Lett, 2020).

Data set [1] is described as follows: Cytotoxicity against mouse RAW264.7 cells assessed as cell survival at 100 uM after 24 hrs by MTT assay relative to control. In kind it is cell-based. As to conditions: read-out: Activity. Summed up: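 RAW264.7 seeded 5 × 10^3/well for 24 h at 37 °C, 5% CO2. Samples dissolved in DMSO and diluted in DMEM to final 100 μM with 1% DMSO; 1% DMSO as solvent control, cell-free medium as blank. After 24 h, MTT added for 4 h; medium removed, formazan dissolved in DMSO, absorbance read at 490 nm. % inhibition computed relative to solvent control after blank subtraction.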
A general note: Tetrazolium assays rely on reduction of a dye to a coloured formazan, in cell work by metabolically active cells.

Another data set deals with RAW264.7. The experiment in a line: Antiinflammatory activity in mouse RAW264.7 cells assessed as inhibition of LPS-induced nitric oxide production preincubated for 1 hr followed by LPS stimulation and measured after 24 hrs by Griess reagent based assay. Format: functional, cell-based. (In general: Nitrite, measured by Griess reagent, commonly stands in for NO production.)

With `COc1cc(C[C@@H](O)[C@@H]2C[C@@H](O)[C@@H](c3ccc(O)c(OC)c3)[C@H](c3ccc(O)c(OC)c3)O2)ccc1O`, the viability at 24 h, 100 µM in data set [1] was > 90%. The IC50 in the data set with RAW264.7 is > 50 µM. Take `COc1cc(CC[C@H]2C[C@H](O)[C@@H](O)[C@@H](c3ccc(O)c(OC)c3)O2)ccc1O`: the viability at 24 h, 100 µM in data set [1] is > 90%. The IC50 in the data set on RAW264.7 stood at 21.8 µM. For the molecule `COc1cc(C(=O)C[C@H]2C[C@@H](O)C[C@@H](c3ccc(O)c(OC)c3)O2)ccc1O`, the viability at 24 h, 100 µM in data set [1] is > 90%. For the same molecule, the IC50 with RAW264.7 came out at 17.4 µM. In the same order, the values of `COc1cc(C[C@@H](O)[C@H]2C[C@H](O)[C@@H](c3ccc(O)c(OC)c3)[C@H](c3ccc(O)c(OC)c3)O2)ccc1O` are > 90% and > 50 µM. As for `COc1cc(C[C@H]2O[C@@H](CC(=O)c3ccc(O)c(OC)c3)C[C@H]2O)ccc1O`, the viability at 24 h, 100 µM in data set [1] was > 90%. Further, the IC50 in the data set with RAW264.7 stood at 26.5 µM. Taken in the same sequence, the figures for `COc1cc(CC[C@H]2C[C@H](O)[C@H](O)[C@@H](c3ccc(O)c(OC)c3)O2)ccc1O` were > 90% and > 50 µM. Taken in the same sequence, the figures for `COc1cc(C[C@@H](O)[C@@H]2C[C@@H](O)[C@@H](c3cc(OC)c(O)c(OC)c3)[C@H](c3ccc(O)c(OC)c3)O2)ccc1O` were > 90% and 23.6 µM.

`COc1cc(C(=O)C[C@H]2C[C@H](O)C[C@@H](c3ccc(O)c(OC)c3)O2)ccc1O`: the viability at 24 h, 100 µM in data set [1] was > 90%. Also, in the data set with RAW264.7, the IC50 is > 50 µM. Take `COc1cc(C[C@H](O)[C@@H]2C[C@@H](O)C[C@H](c3ccc(O)c(OC)c3)O2)ccc1O`: the viability at 24 h, 100 µM in data set [1] is > 90%. For the same molecule, in the data set on RAW264.7, the half-inhibitory concentration (IC50) is > 50 µM.

Consider `C[C@@H]1C[C@H]2[C@@H]3CCC4=CC(=O)C=C[C@]4(C)[C@@]3(F)[C@@H](O)C[C@]2(C)[C@@]1(O)C(=O)CO` [DEXAMETHASONE], for which, in the data set with RAW264.7, the IC50 amounted to 32.5 µM.

As a reminder, the IC50 is the concentration that gives 50% inhibition.
